Assay results collected from several papers.
Target: Serine/threonine-protein kinase Sgk2 (SGK2, Homo sapiens, UniProt Q9HBY8)
Sequence (Q9HBY8 1-367, as in one of the studies): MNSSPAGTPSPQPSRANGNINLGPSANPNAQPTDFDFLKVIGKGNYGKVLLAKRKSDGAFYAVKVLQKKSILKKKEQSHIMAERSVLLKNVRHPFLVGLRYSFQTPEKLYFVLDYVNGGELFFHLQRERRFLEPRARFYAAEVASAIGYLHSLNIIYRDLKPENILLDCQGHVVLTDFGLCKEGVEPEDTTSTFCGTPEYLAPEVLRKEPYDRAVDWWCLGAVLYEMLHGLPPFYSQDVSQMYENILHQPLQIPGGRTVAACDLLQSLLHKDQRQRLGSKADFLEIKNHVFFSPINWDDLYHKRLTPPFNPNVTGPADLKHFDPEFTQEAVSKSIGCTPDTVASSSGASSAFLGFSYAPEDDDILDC

| SMILES | assay | setting | remaining binding |
| --- | --- | --- | --- |
| C[C@@H](c1ccc(-n2cnc3c(N)ncnc32)cc1)N1CCc2nn(C)c(Cc3ccccc3)c2C1=O | binding, competition with immobilised ligand | 0.1 µM | 48% |
| CCOC(=O)c1cc2cc(-c3cc(C(=O)NCc4ccc(C(=O)O)cc4)nn3C)ccc2[nH]1 | cell-free assay, competition with immobilised ligand | 0.1 µM | 100% |
| O=C(NCC1CCOCC1)c1n[nH]cc1NC(=O)c1c(F)cccc1F | binding, competition with immobilised ligand | 1 µM | 94% |
| O=C(c1ccc(Nc2ncc(Cl)c(-c3cc4ccccc4s3)n2)cc1)N1CCC(N2CCCC2)CC1 | binding, competition with immobilised ligand | 1 µM | 48% |
| COCCOc1nc(-c2ccc(Cl)nc2)nc2c1CN(C(=O)c1ncn3ccccc13)CC2 | cell-free assay, competition with immobilised ligand | 0.1 µM | 88% |
| c1cnn2ncc(-c3ccnc(N4CCC45COC5)n3)c2c1 | binding | 1 µM | 65% |
| COc1ccc2c(c1)O[C@H](c1ccc(OC)c(OC)c1)C[C@@H]2NC(=O)C1(c2ccc3c(c2)OC(F)(F)O3)CC1 | cell-free assay, competition with immobilised ligand | 1 µM | 100% |
| COc1cnc(Nc2cccc(S(N)(=O)=O)c2)nc1N1CCN(c2ccccc2)CC1 | binding, competition with immobilised ligand | 1 µM | 82% |
| CN(CCCC(F)(F)F)c1nccc(-c2cnn3ncccc23)n1 | binding | 1 µM | 93% |
| CC(=O)N1CCC(c2ccc(C(=O)NC(=N)N)cc2C(F)(F)F)CC1 | cell-free assay, competition with immobilised ligand | 1 µM | 100% |
| O=C(NCCCN1CCOCC1)c1ccc(Nc2ncc(Cl)c(-c3ccc(Cl)s3)n2)cc1 | binding, competition with immobilised ligand | 1 µM | 100% |
| CNC(=O)[C@@H]1CC[C@@H](n2c(-c3ccc4cnccc4c3)nc3ccc(C(=O)NCc4cccc(C(N)=O)c4)cc32)C1 | binding, competition with immobilised ligand | 1 µM | 100% |
| CN(C)c1ncc(F)c(-c2cnn3ncccc23)n1 | binding | 1 µM | 72% |
| c1cncc(-c2cccc(Nc3nccc(NC4CCCCC4)n3)c2)c1 | binding, competition with immobilised ligand | 10 µM | 95% |
| C=CC(=O)N1CCC(C(=O)NCC(=O)N2CCN(c3nc(-c4cnc(N)nc4C(F)F)nc(N4CCOCC4)n3)CC2)CC1 | binding, competition with immobilised ligand | 1 µM | 86% |
| C[C@@H]1CCN(c2nccc(-c3cnn4ncccc34)n2)C1 | binding | 1 µM | 81% |
| CCCOc1ccc([C@@H]2[C@@H](C(=O)O)[C@H](c3ccc4c(c3)OCO4)CN2CC(=O)Nc2c(CC)cccc2CC)cc1 | cell-free assay, competition with immobilised ligand | 1 µM | 69% |
| CN(c1nccc(-c2cnn3ncccc23)n1)C1CC1 | binding | 1 µM | 86% |
| O=C(Nc1cccnn1)N1CC(C/C=C/c2cncc(Oc3ccc(C(F)(F)F)cn3)n2)C1 | cell-free assay, competition with immobilised ligand | 1 µM | 74% |
| O=C(c1ccc(Nc2nccc(-c3cc4ccccc4s3)n2)cc1)N1CCC(N2CCCC2)CC1 | binding, competition with immobilised ligand | 1 µM | 47% |
| N[C@@H]1CCN(c2nccc(-c3cnn4ncccc34)n2)C1 | binding | 1 µM | 100% |
